According to ChEMBL document CHEMBL5303300, “EUbOPEN Chemogenomics Library - Multiplex” (2023):
Values joined by “and” are separate entries in the source; they are usually repeats but may differ in a detail not shown here. Identical values can stand only once.

How the values were obtained:
[1] = system: Fibroblast; test: Multiplex assay against human fibroblast; assay type: toxicity, cell-based; conditions: number of replicates 2
Summary of the method: (§1)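 On a CQ1 microscope at 37°C and 5% CO2, live cells were imaged after compound addition. They had been stained at seeding with Hoechst33342, BioTracker Green Microtubule Cytoskeleton Dye, MitoTracker Red and Annexin V Alexa Fluor 680. CellPathfinder machine-learning gating assigned cells to Hoechst high-intensity objects or normal cells, normal cells to healthy, pyknosed or fragmented nuclei, and pyknosed cells to mitotic or apoptotic. Tubulin, mitochondrial-mass and membrane-permeability phenotypes are per cents of healthy-nucleus cells.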

[2] = system: HEK-293T; test: Multiplex assay against HEK293T; assay type: toxicity, cell-based; conditions: human, number of replicates 2; summary of the method: as §1
[3] = 12 h, 1 µM, compound concentration 1 uM
[4] = 12 h, 10 µM, compound concentration 10 uM
[5] = 24 h, 1 µM, compound concentration 1 uM
[6] = 24 h, 10 µM, compound concentration 10 uM
[7] = 48 h, 1 µM, compound concentration 1 uM
[8] = 48 h, 10 µM, compound concentration 10 uM

N[C@@H]1c2cccnc2[C@H](OC(=O)N2CCC(n3c(=O)[nH]c4ncccc43)CC2)CC[C@H]1c1cccc(F)c1F [RIMEGEPANT]
Population Apoptotic (%) [1, 3]: 56% and 33%
Population Fragmented Nuclei (%) [1, 3]: 6% and 16%
Population Healthy Nuclei (%) [1, 3]: 56% and 69%
Population Hoechst High Intensity Objects (%) [1, 3]: 0% and 3%
Population Membrane Permeable-Phenotype (%) [1, 3]: 5% and 7%
Population Mitochondria Different-Phenotype (%) [1, 3]: 1% and 0%
Population Mitotic Cells (%) [1, 3]: 43% and 66%
Population Normal (%) [1, 3]: 100% and 96%
Population Pyknosed Nuclei (%) [1, 3]: 37% and 14%
Population Tubulin-Different-Phenotype (%) [1, 3]: 20% and 21%
Total Cell Count [1, 3]: 129 and 236
Population Apoptotic (%) [1, 4]: 47% and 44%
Population Fragmented Nuclei (%) [1, 4]: 14% and 13%
Population Healthy Nuclei (%) [1, 4]: 75%
Population Hoechst High Intensity Objects (%) [1, 4]: 0%
Population Membrane Permeable-Phenotype (%) [1, 4]: 9% and 14%
Population Mitochondria Different-Phenotype (%) [1, 4]: 5% and 4%
Population Mitotic Cells (%) [1, 4]: 52% and 55%
Population Normal (%) [1, 4]: 100%
Population Pyknosed Nuclei (%) [1, 4]: 10% and 11%
Population Tubulin-Different-Phenotype (%) [1, 4]: 61% and 59%
Total Cell Count [1, 4]: 183 and 237
Population Apoptotic (%) [1, 5]: 54% and 32%
Population Healthy Nuclei (%) [1, 5]: 60% and 61%
Population Hoechst High Intensity Objects (%) [1, 5]: 0% and 2%
Population Membrane Permeable-Phenotype (%) [1, 5]: 10% and 1%
Population Mitochondria Different-Phenotype (%) [1, 5]: 0%
Population Mitotic Cells (%) [1, 5]: 45% and 67%
Population Normal (%) [1, 5]: 99% and 97%
Population Pyknosed Nuclei (%) [1, 5]: 35% and 18%
Population Tubulin-Different-Phenotype (%) [1, 5]: 22% and 15%
Total Cell Count [1, 5]: 124 and 234
Population Apoptotic (%) [1, 6]: 47% and 64%
Population Fragmented Nuclei (%) [1, 6]: 12%
Population Healthy Nuclei (%) [1, 6]: 78% and 80%
Population Hoechst High Intensity Objects (%) [1, 6]: 0%
Population Membrane Permeable-Phenotype (%) [1, 6]: 7% and 6%
Population Mitochondria Different-Phenotype (%) [1, 6]: 3% and 5%
Population Mitotic Cells (%) [1, 6]: 52% and 35%
Population Normal (%) [1, 6]: 100% and 99%
Population Pyknosed Nuclei (%) [1, 6]: 9% and 7%
Population Tubulin-Different-Phenotype (%) [1, 6]: 50% and 36%
Total Cell Count [1, 6]: 199 and 236
Population Apoptotic (%) [1, 7]: 65% and 48%
Population Fragmented Nuclei (%) [1, 7]: 8% and 21%
Population Healthy Nuclei (%) [1, 7]: 75% and 65%
Population Hoechst High Intensity Objects (%) [1, 7]: 0% and 1%
Population Membrane Permeable-Phenotype (%) [1, 7]: 4% and 2%
Population Mitochondria Different-Phenotype (%) [1, 7]: 1%
Population Mitotic Cells (%) [1, 7]: 35% and 51%
Population Normal (%) [1, 7]: 100% and 98%
Population Pyknosed Nuclei (%) [1, 7]: 16% and 12%
Population Tubulin-Different-Phenotype (%) [1, 7]: 6% and 10%
Total Cell Count [1, 7]: 125 and 227
Population Apoptotic (%) [1, 8]: 77% and 47%
Population Fragmented Nuclei (%) [1, 8]: 14% and 13%
Population Healthy Nuclei (%) [1, 8]: 81% and 78%
Population Hoechst High Intensity Objects (%) [1, 8]: 0%
Population Membrane Permeable-Phenotype (%) [1, 8]: 1% and 5%
Population Mitochondria Different-Phenotype (%) [1, 8]: 1% and 0%
Population Mitotic Cells (%) [1, 8]: 22% and 52%
Population Normal (%) [1, 8]: 99% and 100%
Population Pyknosed Nuclei (%) [1, 8]: 4% and 7%
Population Tubulin-Different-Phenotype (%) [1, 8]: 37% and 16%
Total Cell Count [1, 8]: 205 and 225
Population Apoptotic (%) [2, 3]: 64% and 44%
Population Fragmented Nuclei (%) [2, 3]: 4% and 5%
Population Healthy Nuclei (%) [2, 3]: 78% and 83%
Population Hoechst High Intensity Objects (%) [2, 3]: 14% and 10%
Population Membrane Permeable-Phenotype (%) [2, 3]: 3% and 1%
Population Mitochondria Different-Phenotype (%) [2, 3]: 18% and 17%
Population Mitotic Cells (%) [2, 3]: 35% and 55%
Population Normal (%) [2, 3]: 85% and 89%
Population Pyknosed Nuclei (%) [2, 3]: 17% and 10%
Population Tubulin-Different-Phenotype (%) [2, 3]: 47%
Total Cell Count [2, 3]: 573 and 694
Population Apoptotic (%) [2, 4]: 40% and 46%
Population Fragmented Nuclei (%) [2, 4]: 4%
Population Healthy Nuclei (%) [2, 4]: 83% and 84%
Population Hoechst High Intensity Objects (%) [2, 4]: 5% and 6%
Population Membrane Permeable-Phenotype (%) [2, 4]: 1% and 4%
Population Mitochondria Different-Phenotype (%) [2, 4]: 49% and 18%
Population Mitotic Cells (%) [2, 4]: 60% and 53%
Population Normal (%) [2, 4]: 94% and 93%
Population Pyknosed Nuclei (%) [2, 4]: 12% and 11%
Population Tubulin-Different-Phenotype (%) [2, 4]: 98% and 82%
Total Cell Count [2, 4]: 526 and 617
Population Apoptotic (%) [2, 5]: 56% and 37%
Population Fragmented Nuclei (%) [2, 5]: 7% and 6%
Population Healthy Nuclei (%) [2, 5]: 75% and 85%
Population Hoechst High Intensity Objects (%) [2, 5]: 11% and 8%
Population Membrane Permeable-Phenotype (%) [2, 5]: 0% and 1%
Population Mitochondria Different-Phenotype (%) [2, 5]: 5% and 4%
Population Mitotic Cells (%) [2, 5]: 43% and 62%
Population Normal (%) [2, 5]: 88% and 91%
